Common to all, as to assay: MTT assay, cytotoxicity/growth inhibition
One assay has as its system MCF-7 (breast carcinoma). In kind it is cell-based. As to conditions: Homo sapiens; for inhibition at 20 µM: MCF7, 48 h, read-out: Cytotoxic Activity (% Growth Inhibition); for IC50: MCF7. Summed up:
(§1)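 Cells were grown in RPMI (A549, HCT-116, PC-3) or DMEM (MCF-7) with 10% FBS at 37 °C and 5% CO2. Seeding per well was […] and PC-3 8 × 10^4 cells. […] MTT 250 μg/mL, 4 h; DMSO; A570; triplicate; mean ± SE.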

Assay [1] deals with PC-3 (prostate carcinoma). It counts as cell-based. As to conditions: Homo sapiens; for inhibition at 20 µM: 48 h, read-out: Cytotoxic Activity (% Growth Inhibition). In outline: as §1
Assay [2] relates to HCT-116 (colon carcinoma). It counts as cell-based. As to conditions: Homo sapiens; for inhibition at 20 µM: HCT-116, 48 h, read-out: Cytotoxic Activity (% Growth Inhibition); for IC50: HCT-116. In outline:
as §1

In another assay the test system is A549 (lung carcinoma). In kind it is cell-based, human. As to conditions: Homo sapiens; for inhibition at 20 µM: A549, 48 h; for IC50: A549. In outline:
as §1

[3] abbreviates: read-out: Cytotoxic Activity (% Growth Inhibition), A549, 20 μM concentration, MTT, 48 h.

Like-named read-outs stand apart in the source and are kept apart here.

Turning to `Cc1cccc(C(=O)OCC2=CCC3[C@](C)(CO)[C@H](O)CC[C@@]3(C)[C@@H]2/C=C/C2=CCOC2=O)c1` (stereo partly drawn) [Compound 9i, ((1S,5R,6R,8aR)-6-Hydroxy-5-(hydroxymethyl)-5,8a-dimethyl-1-((E)-2-(2-oxo-2,5-dihydrofuran-3-yl)vinyl)-1,4,4a,5,6,7,8,8a-octahydronaphthalen-2-yl)methyl 3-Methylbenzoate], the inhibition at 20 µM is 2.09 ± 0.07% in the assay with MCF-7 (breast carcinoma), 0% in assay [1], 0% in assay [2] and 21.4 ± 0.42% in the assay with A549 (lung carcinoma) (setting [3]).
Consider `COc1cc(OC)cc(C(=O)OCC2=CCC3[C@](C)(CO)[C@H](O)CC[C@@]3(C)[C@@H]2/C=C/C2=CCOC2=O)c1` (stereo partly drawn) [Compound 9j, ((1S,5R,6R,8aR)-6-Hydroxy-5-(hydroxymethyl)-5,8a-dimethyl-1-((E)-2-(2-oxo-2,5 dihydrofuran-3-yl)vinyl)-1,4,4a,5,6,7,8,8a-octahydronaphthalen-2-yl)methyl 3,5-Dimethoxybenzoate], for which the IC50 (commonly the concentration needed to halve the response being measured) with MCF-7 (breast carcinoma) was 16.6 µM; in assay [1] it was 6.1 µM; in assay [2], above 20 µM; in the assay on A549 (lung carcinoma), above 20 µM. The inhibition at 20 µM with MCF-7 (breast carcinoma) stood at 51 ± 0.49%; in assay [1], 70 ± 0.82%; in assay [2] it was 23.9 ± 0.49%; in the assay on A549 (lung carcinoma) (setting [3]), 8.7 ± 0.45%.
Turning to `COc1ccc(C(=O)OCC2=CCC3[C@](C)(CO)[C@H](O)CC[C@@]3(C)[C@@H]2/C=C/C2=CCOC2=O)cc1Cl` (stereo partly drawn) [Compound 9l, ((1S,5R,6R,8aR)-6-Hydroxy-5-(hydroxymethyl)-5,8a-dimethyl-1-((E)-2-(2-oxo-2,5-dihydrofuran-3-yl)vinyl)-1,4,4a,5,6,7,8,8a-octahydronaphthalen-2-yl)methyl 3-Chloro-4-methoxybenzoate], the concentration for half-maximal inhibition (IC50) in the assay with MCF-7 (breast carcinoma) was 17.8 µM; in assay [1] it was 5.7 µM; in assay [2], above 20 µM; in the assay with A549 (lung carcinoma), above 20 µM. For the same compound, the inhibition at 20 µM was determined as 47 ± 0.24% in the assay on MCF-7 (breast carcinoma), 71.4 ± 0.56% in assay [1], 27.5 ± 0.94% in assay [2] and 3.3 ± 0.63% in the assay on A549 (lung carcinoma) (setting [3]).
As for `C[C@]1(CO)C2CC=C(COC(=O)c3ccc(Br)cc3F)[C@@H](/C=C/C3=CCOC3=O)[C@]2(C)CC[C@H]1O` (stereo partly drawn) [Compound 9m, ((1S,5R,6R,8aR)-6-Hydroxy-5-(hydroxymethyl)-5,8a-dimethyl-1-((E)-2-(2-oxo-2,5-dihydrofuran-3-yl)vinyl)-1,4,4a,5,6,7,8,8a-octahydronaphthalen-2-yl)methyl 4-Bromo-2-fluorobenzoate], the IC50 in the assay with MCF-7 (breast carcinoma) is above 20 µM; in assay [1], 7.6 µM; in assay [2], above 20 µM; with A549 (lung carcinoma), above 20 µM. For the same compound, the inhibition at 20 µM was found to be 8 ± 0.85% in the assay with MCF-7 (breast carcinoma), 78.9 ± 0.96% in assay [1], 23.1 ± 0.84% in assay [2] and 14.9 ± 0.24% in the assay on A549 (lung carcinoma) (setting [3]).
Regarding `C[C@]1(CO)C2CC=C(COC(=O)c3ccccc3C(F)(F)F)[C@@H](/C=C/C3=CCOC3=O)[C@]2(C)CC[C@H]1O` (stereo partly drawn) [Compound 9n, ((1S,5R,6R,8aR)-6-Hydroxy-5-(hydroxymethyl)-5,8a-dimethyl-1-((E)-2-(2-oxo-2,5-dihydrofuran-3-yl)vinyl)-1,4,4a,5,6,7,8,8a-octahydronaphthalen-2-yl)methyl 2-(Trifluoromethyl)benzoate], the IC50 in the assay with MCF-7 (breast carcinoma) is above 20 µM; in assay [1] it was 5.7 µM; in assay [2], above 20 µM; in the assay with A549 (lung carcinoma) it was above 20 µM. For the same compound, the inhibition at 20 µM in the assay with MCF-7 (breast carcinoma) came out at 18 ± 0.58%; in assay [1] it was 72.2 ± 0.41%; in assay [2], 44.9 ± 0.78%; in the assay with A549 (lung carcinoma) (setting [3]) it was 5.6 ± 0.14%.
For `C[C@]1(CO)C2CC=C(COC(=O)Cc3ccccc3)[C@@H](/C=C/C3=CCOC3=O)[C@]2(C)CC[C@H]1O` (stereo partly drawn) [Compound 9o, ((1S,5R,6R,8aR)-6-Hydroxy-5-(hydroxymethyl)-5,8a-dimethyl-1-((E)-2-(2-oxo-2,5-dihydrofuran-3-yl)vinyl)-1,4,4a,5,6,7,8,8a-octahydronaphthalen-2-yl)methyl 2-Phenylacetate], the inhibition at 20 µM in the assay with MCF-7 (breast carcinoma) was 29.2 ± 0.29%; in assay [1], 15 ± 0.72%; in assay [2], 0%; in the assay on A549 (lung carcinoma) (read-out: Cytotoxic Activity (% Growth Inhibition)), 43.4 ± 0.19%.
Take `C[C@]1(CO)C2CC=C(COC(=O)Cc3ccc(F)cc3)[C@@H](/C=C/C3=CCOC3=O)[C@]2(C)CC[C@H]1O` (stereo partly drawn) [Compound 9p, ((1S,5R,6R,8aR)-6-Hydroxy-5-(hydroxymethyl)-5,8a-dimethyl-1-((E)-2-(2-oxo-2,5-dihydrofuran-3-yl)vinyl)-1,4,4a,5,6,7,8,8a-octahydronaphthalen-2-yl)methyl 2-(4-Fluorophenyl)acetate]: the inhibition at 20 µM in the assay on MCF-7 (breast carcinoma) turned out to be 12 ± 0.85%; in assay [1], 44 ± 0.89%; in assay [2], 27.6 ± 0.31%; with A549 (lung carcinoma) (setting [3]), 32.6 ± 0.96%.
The matching figures for `C[C@]1(CO)C2CC=C(COC(=O)Cc3ccc(Cl)cc3)[C@@H](/C=C/C3=CCOC3=O)[C@]2(C)CC[C@H]1O` (stereo partly drawn) [Compound 9q, ((1S,5R,6R,8aR)-6-Hydroxy-5-(hydroxymethyl)-5,8a-dimethyl-1-((E)-2-(2-oxo-2,5-dihydrofuran-3-yl)vinyl)-1,4,4a,5,6,7,8,8a-octahydronaphthalen-2-yl)methyl 2-(4-Chlorophenyl)acetate]: 28 ± 0.87%, 38 ± 0.96%, 19.3 ± 0.97% and 47.2 ± 0.85%.
The matching figures for `C[C@]1(CO)C2CC=C(COC(=O)Cc3ccc(I)cc3)[C@@H](/C=C/C3=CCOC3=O)[C@]2(C)CC[C@H]1O` (stereo partly drawn) [Compound 9r, ((1S,5R,6R,8aR)-6-Hydroxy-5-(hydroxymethyl)-5,8a-dimethyl-1-((E)-2-(2-oxo-2,5-dihydrofuran-3-yl)vinyl)-1,4,4a,5,6,7,8,8a-octahydronaphthalen-2-yl)methyl 2-(4-Iodophenyl)acetate]: 12 ± 0.96%, 10.6 ± 0.22%, 27.2 ± 0.48% and 2.4 ± 0.19%.
The matching figures for `Cc1ccc(CC(=O)OCC2=CCC3[C@](C)(CO)[C@H](O)CC[C@@]3(C)[C@@H]2/C=C/C2=CCOC2=O)cc1` (stereo partly drawn) [Compound 9t, ((1S,5R,6R,8aR)-6-Hydroxy-5-(hydroxymethyl)-5,8a-dimethyl-1-((E)-2-(2-oxo-2,5-dihydrofuran-3-yl)vinyl)-1,4,4a,5,6,7,8,8a-octahydronaphthalen-2-yl)methyl 2-(p-Tolyl)acetate]: 5.2 ± 0.5%, 52 ± 0.85%, 13.9 ± 0.64% and 49.7 ± 0.92%.
On to `COc1cc(CC(=O)OCC2=CCC3[C@](C)(CO)[C@H](O)CC[C@@]3(C)[C@@H]2/C=C/C2=CCOC2=O)cc(OC)c1OC` (stereo partly drawn) [Compound 9u, ((1S,5R,6R,8aR)-6-Hydroxy-5-(hydroxymethyl)-5,8a-dimethyl-1-((E)-2-(2-oxo-2,5-dihydrofuran-3-yl)vinyl)-1,4,4a,5,6,7,8,8a-octahydronaphthalen-2-yl)methyl 2-(3,4,5-Trimethoxyphenyl)acetate], for which the inhibition at 20 µM in the assay with MCF-7 (breast carcinoma) amounted to 69 ± 0.58%; in assay [1], 48.7 ± 0.96%; in assay [2], 35.9 ± 0.87%; in the assay with A549 (lung carcinoma) (setting [3]), 32.6 ± 0.38%.

Source of the values: publication PMC9933479 (ACS Omega, 2023).
